# Screens: PubChem BioAssay, several laboratories
# Yeast growth inh = yeast BB579 growth reduction in restrictive medium. 0.51% of 140,000 active. S. cerevisiae BB579 growth, OD615, 48 h. AID 804. inhibition, % at 10 µM;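 active means inhibition above a set limit, 3 SD over the mean compound inhibition, cut at about 44% in these data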
#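 test system = yeast BB579 (DeaD) | buffer or medium = restrictive CSMM-D medium | doses = single compound dose of 10 µM, 0.25% DMSO final | times = 4 h preincubation and 48 h exposure at 30 °C | technique = culture absorbance at 615 nm | benchmarks = amphotericin B 10 µg/mL, positive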
# Ins promoter up = MIN6 insulin promoter up-regulation. MIN6 insulin promoter-GFP reporter, high-content imaging; stronger effect = higher value. z-score at 5 µM. 0.3% of 190,000 active. AID 1625;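 active means z-score above 3 at 5 µM with at least 500 cells counted in the well; inconclusive means wells under 500 cells, flagged as cytotoxic or low count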
# INS promoter inh = TRM-6 insulin promoter activity inhibition. AID 1273. TRM-6 cells, insulin promoter-eGFP reporter, imaging; reporter expression induced with tamoxifen. inhibition, % at 2 µM. 0.9% of 130,000 active;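 active means inhibition above the mean plus 3 SD, with well images judged a real hit on visual review, cut at about 60% in these data, passing the limit was not always enough; inconclusive means inhibition over the cutoff but images rejected on review; inactive means inhibition not above the cutoff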
# RAM network inh = blocks the yeast RAM network | S. cerevisiae dse1pr::URA3 reporter, 5-FOA growth OD615, 2 d; analog-sensitive cbk1-as2 kinase mutant strain | inhibition, % at 50 µM | 1.8% of 190,000 active | AID 868;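 active means inhibition above a set limit, 3 SD over mean compound inhibition, cut at about 8.4% in these data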;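 further: 0% = DMSO-only wells with no growth and 100% = 10 µM 1-NA-PP1 full growth; inhibition rescues growth on 5-FOA so higher OD means more RAM inhibition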
# Yeast life ext = extends the lifespan of yeast. S. cerevisiae growth with nicotinamide, OD615; deaD strain in restrictive glucose medium. inhibition of the nicotinamide effect, % at 10 µM. 0.68% of 130,000 active. AID 775;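 active means inhibition above a set limit, placed 3 SD over the median of all compounds, cut at about 26% in these data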;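 further: 0% = nicotinamide-treated wells and 100% = cells grown without nicotinamide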
#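 Assay system: engineered S. cerevisiae DeaD replicative-lifespan strain, galactose-grown log-phase cells; Buffer or medium: CSMM-D glucose medium, restrictive; Probe or stimulus: nicotinamide 1.5 mM; Compound: single dose 10 µM compound, 0.25% DMSO; Schedule: 4 h preincubation then 48 h treatment at 30 °C; Technique: OD615 measurement.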
# Active calls of the source: *; ? = inconclusive; · = no result given. In the library only some 3.1% were active in any assay of this set; here they are far more common.
SMILES,Yeast growth inh,Ins promoter up,INS promoter inh,RAM network inh,Yeast life ext
COc1ccccc1OCCCn1cc(C(=O)c2ccco2)c2ccccc21,-34.2,-0.22,-64.5,10.3*,-0.9
CCn1nc(-c2ccccc2)nc2c(=O)n(C)c(=O)nc1-2,100.0*,?,·,-0.9,-14.4
O=C(Oc1c(Cl)cc(Cl)c2ccccc12)N1CCCCC1,-31.0,·,-106.7,10.3*,-6.8
CCNC(=O)NC(=O)C(C)OC(=O)c1c(C)nn(Cc2ccccc2Cl)c1Cl (stereo not drawn),-17.9,-0.07,-56.0,3.8,2.5
COc1ccc(NP(=O)(Oc2ccc(Cl)cc2)Oc2ccc(Cl)cc2)cc1OC,-27.4,-0.49,29.6,9.5*,3.1
O=C(c1ccccc1)C(CN1CCCC1)c1ccccc1 (stereo not drawn),-42.9,?,-41.7,2.9,56.0*
O=c1[nH]c(=O)n(Cc2ccccc2)c(O)c1C=NCCN1CCOCC1,16.6,·,·,0.2,·
O=C(CN1CCCCC1)c1ccc(F)cc1,·,-0.13,·,·,·
COCCCn1c(-c2ccc(OC)cc2)cc(C(=O)NC2CCCCCCC2)c1C,-31.4,-0.28,44.0,10.7*,2.4
O=C1C(=O)c2ccccc2-c2ccccc21,99.8*,?,-17.4,0.0,-16.0
CCCCCCCC(=O)NC(Oc1ccccc1[N+](=O)[O-])C(Cl)(Cl)Cl (stereo not drawn),-36.2,0.21,45.2,-1.1,-11.1
Clc1ccc(CSC(Cn2ccnc2)c2ccc(Cl)cc2Cl)cc1 (stereo not drawn),97.9*,·,-61.9,-1.9,-8.6
O=C(COC(=O)c1cccc(O)c1)Nc1ccc(Cl)cc1C(=O)c1ccccc1,5.4,-0.17,·,1.7,-3.5
COc1ccc(OC)c(NP(=O)(Oc2ccc(Cl)cc2)Oc2ccc(Cl)cc2)c1,-27.6,-0.37,0.0,11.4*,2.6
CN1C(=O)NC(=O)/C(=C\C=C\c2ccccc2[N+](=O)[O-])C1=O,·,-0.28,·,-1.1,·
O=C(O)c1sc2cc(Cl)ccc2c1Cl,·,-0.45,·,·,·
CN(C)c1cccc2c(C#N)ccc(N(C)C)c12,·,0.68,86.7*,1.9,·
CCCCn1c(C)c(C(=O)O)c2cc(OC)ccc21,-28.6,-0.09,-6.7,2.2,-16.8
c1ccc(Cn2ccnc2)cc1,-16.1,·,42.9,-0.1,8.9
CCOc1ccccc1OCC(=O)Nc1ccc(Cl)cc1C(=O)c1ccccc1,-20.2,·,-50.0,9.6*,-0.2
O=C1C2C3CCC(O3)C2C(=O)N1CCO (stereo not drawn),·,1.64,·,·,·
O=C(c1ccco1)c1cn(Cc2ccc(Cl)cc2)c2ccccc12,-38.8,-1.1,-19.4,11.1*,-0.6
O=C(Nc1ccccc1)c1cccn(Cc2ccccc2)c1=O,·,1.67,·,9.2*,·
CN1CCN(/N=C/c2c(O)n(Cc3ccc(F)cc3)c(=O)[nH]c2=O)CC1,·,0.03,·,·,·
O=P(NC(c1ccccc1)c1ccccc1)(Oc1ccccc1)Oc1ccccc1,-25.1,0.64,-33.3,9.3*,7.4
SMILES,Yeast growth inh,Ins promoter up,INS promoter inh,RAM network inh,Yeast life ext
CC(C)N1CCC2(CC1)NC(CO)(CO)CO2,-9.4,0.81,6.5,1.4,-7.5
CN(C(=O)Oc1ccc(C(=O)c2ccc(Cl)cc2)cc1)c1ccccc1,-24.5,-0.62,-2.7,8.4*,4.5
CCC(C)N1C(=O)/C(=C\c2ccc(N3CCCCCC3)cc2)C(=O)NC1=S (stereo not drawn),-57.0,0.01,0.0,6.4,8.0
COc1nc(NCC2CCCO2)nc(N2CC3CC(C2)c2cccc(=O)n2C3)n1 (stereo not drawn),·,0.38,·,·,·
COC(=O)c1ccc(NC(=O)CSc2nc3ccc(N4C(=O)C5C6C=CC(C6)C5C4=O)cc3s2)cc1 (stereo not drawn),-31.7,·,·,7.2,-8.2
Clc1ccc(COC(Cn2ccnc2)c2ccc(Cl)cc2Cl)cc1 (stereo not drawn),97.2*,·,-45.5,-1.4,-8.8
CC(C)(C)c1ccc(C(=O)C2CCCN(C3CCC3)C2)cc1 (stereo not drawn),·,·,·,1.1,·
Cc1cc(C)nc(-n2c(C)nc3cc(Cl)ccc3c2=O)c1,-5.2,-0.11,-9.4,0.2,-6.8
O=P(Nc1ccccc1)(Oc1ccccc1)Oc1ccccc1,·,-0.21,·,·,·
Cn1c(O)c(C(=NCCc2c[nH]c3ccccc23)c2ccccc2)c(=O)n(C)c1=O,·,-0.7,0.0,1.4,·
O=C1c2ccccc2C(=O)N1Cc1nc2ccccc2c(=O)n1-c1cccnc1,-9.6,-0.25,-36.8,1.0,-10.9
CCCCCCn1c(O)c(C=Nc2ccccc2N2CCOCC2)c(=O)[nH]c1=S,·,3.25*,·,·,·
CC(C)CCn1c(N)c(C(=O)NCc2cccs2)c2nc3ccccc3nc21,-47.4,-0.89,44.1,6.1,-10.1
CCC(C)N1C(=O)/C(=C\c2cc3c4c(c2)CCCN4CCC3)C(=O)NC1=S (stereo not drawn),-36.1,1.04,11.1,3.1,30.3*
COc1ccc(NP(=O)(Oc2ccccc2OC)Oc2ccccc2OC)cc1,-33.3,-0.25,-57.1,2.7,5.2
CC1(CCl)CN1S(=O)(=O)c1ccccc1 (stereo not drawn),·,-0.41,·,·,·
COc1ccc(C2SCC(=O)Nc3c2c(=O)[nH]n3C2CCCCCC2)cc1OC (stereo not drawn),-18.2,·,-3.6,-0.5,29.0*
CC(C)OCCCNC(=O)c1c(N)n(Cc2cccs2)c2nc3ccccc3nc12,-1.5,·,·,9.3*,-4.7
Cc1cccc(CN(C)C)c1OC(=O)N(C)C,19.2,0.74,·,0.6,28.7*
Cc1oc2ccc(OC(=O)N(C)C)cc2c1C(=O)OC(C)C,-11.7,-0.59,48.3,0.9,-6.4
CC(=NCCO)c1c(O)n(C2CCCCC2)c(=O)[nH]c1=O,-18.6,-0.11,21.2,2.0,-4.5
CCC(=O)c1c(O)n(C2CCCCCC2)c(=O)[nH]c1=O,89.5*,0.29,-18.2,-1.5,-9.9
CCOP(=O)(OCC)C(NC(=O)c1cccc2ccccc12)C(Cl)(Cl)Cl (stereo not drawn),-7.3,0.23,·,-1.3,-2.1
COc1cccc(C2CC3C(=O)C=CC2N3Cc2ccccc2)c1 (stereo not drawn),-37.5,-0.72,3.0,0.8,59.5*
CCOC(=O)C(=CNc1ccc(C(O)(C(=O)OCC)C(F)(F)F)cc1C)C(=O)OCC (stereo not drawn),-30.4,0.45,-33.3,8.7*,1.0
SMILES,Yeast growth inh,Ins promoter up,INS promoter inh,RAM network inh,Yeast life ext
O=C(C1CCC(=O)N1C1CCCC1)N1CCC2(CC1)OCCO2 (stereo not drawn),-25.1,0.44,20.0,-0.9,-18.3
CCCC(=O)c1ccc(CP(=O)(OCC)OCC)o1,·,0.4,·,·,·
O=C(C1CC(=O)N(C2CCCCCCC2)C1)N1CCC2(CC1)OCCO2 (stereo not drawn),-21.6,-0.39,74.3*,0.7,-5.9
Clc1cc(Cl)cc(NC2=NCCS2)c1,·,0.13,·,·,·
O=C1c2ccccc2C(=O)N1Cc1nc2ccccc2c(=O)n1-c1ccc(Br)cn1,-44.4,0.9,33.3,6.1,77.1*
Fc1ccc(C2=CCN(C(c3cccs3)c3nnnn3CCc3ccccc3)CC2)cc1 (stereo not drawn),-19.7,-0.14,-42.9,10.2*,-11.8
